Measured values published in ChEMBL document CHEMBL1153393, “Discovery of N-(4-methoxyphenyl)-N,2-dimethylquinazolin-4-amine, a potent apoptosis inducer and efficacious anticancer agent with high blood brain barrier penetration” (J Med Chem, 2009).
Active and inactive are the calls of the source. The calls are words filed in the database; no cut-off is given here.

Tests used:
[1] = test system: HCT-116; experiment: Induction of apoptosis in human HCT116 cells assessed as caspase activation after 24 hrs by HTS assay; format: functional, cell-based; conditions: HCT-116, 24 h
How it was run: (§1)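 Cell-based caspase HTS assay. Cells plated with various concentrations and incubated 24 h at 37 °C, then given fluorogenic caspase substrate N-(Ac-DEVD)-N'-ethoxycarbonyl-R110. EC50 reported as mean ± SEM of three or more experiments.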

[2] = test system: T47D; experiment: Induction of apoptosis in human T47D cells assessed as caspase activation after 24 hrs by HTS assay; format: functional, cell-based; how it was run: as §1
[3] = test system: SNU-398; experiment: Induction of apoptosis in human SNU398 cells assessed as caspase activation after 24 hrs by HTS assay; format: functional, cell-based; conditions: SNU-398, 24 h; how it was run: as §1
[4] = Drug level in rhesus monkey cerebrospinal fluid at 7.5 mg/kg, iv after 24 hrs; format: ADME, organism-based, Macaca mulatta; design: dose 7.5 mg/kg, route intravenous; conditions: in vivo
[5] = Ratio of AUC (0 to infinity) in C57BL/6 mouse brain to AUC (0 to infinity) in C57BL/6 mouse plasma at 2.5 mg/kg, iv; format: ADME, organism-based; design: dose 2.5 mg/kg, route intravenous; conditions: read-out: Ratio AUC
How it was run: (§2)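 Mice given a single iv dose of 2.5 mg/kg. Plasma from blood samples and homogenized whole brain collected over time and analyzed by LC-MS/MS. Brain/plasma ratio is taken from the AUCs of the concentration-time curves.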

[6] = test system: T47D; experiment: Induction of apoptosis in human T47D cells assessed as S phase DNA content at 5 nM after 48 hrs by using propidium iodide staining by flow cytometry; format: functional
How it was run: (§3)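 T47D cells treated with 5 nM for 24 or 48 h, then stained with propidium iodide. DNA content analysed by flow cytometry, with cells scored in G1, G2/M and subdiploid (sub-G1) populations against untreated control.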

[7] = test system: Jurkat; experiment: Induction of apoptosis in human Jurkat cells assessed as sub-diploid DNA content at 10 nM after 18 hrs by flow cytometry in presence of caspase inhibitor MX-1013; format: functional
[8] = test system: MX1; experiment: Antitumor activity against human MX1 cells xenografted in Crl:Nu/Nu-nuBR mouse assessed as tumor growth inhibition at 7.5 mg/kg, iv administered once weekly for 3 weeks; format: functional, organism-based; design: dose 7.5 mg/kg
[9] = test system: T47D; experiment: Induction of apoptosis in human T47D cells assessed as sub-diploid DNA content at 5 nM after 48 hrs by using propidium iodide staining by flow cytometry; format: functional; how it was run: as §3
[10] = test system: T47D; experiment: Growth inhibition of human T47D cells after 48 hrs by celltiter assay; format: functional
How it was run: (§4)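 Cells ATCC-sourced, in 96-well format, exposed to serial concentrations for 48 h. Survival quantitated by CellTiter-Glo luminescence. GI50 reported as mean ± SEM of three or more experiments.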

[11] = test system: SNU-398; experiment: Growth inhibition of human SNU398 cells after 48 hrs by celltiter assay; format: functional; conditions: SNU-398, 48 h; how it was run: as §4
[12] = test system: Plasma; experiment: AUC (0 to infinity) in C57BL/6 mouse plasma at 2.5 mg/kg, iv; format: ADME, organism-based; design: time infinity, dose 2.5 mg/kg, route intravenous; conditions: in vivo; how it was run: as §2
[13] = test system: T47D; experiment: Induction of apoptosis in human T47D cells assessed as G1 phase DNA content at 5 nM after 48 hrs by using propidium iodide staining by flow cytometry; format: functional; how it was run: as §3
[14] = test system: MX1; experiment: Antitumor activity against human MX1 cells xenografted in Crl:Nu/Nu-nuBR mouse assessed as tumor growth inhibition at 5 mg/kg, iv administered once weekly for 3 weeks; format: functional, organism-based; design: dose 5 mg/kg
[15] = test system: T47D; experiment: Induction of apoptosis in human T47D cells assessed as sub-diploid DNA content at 5 nM after 24 hrs by using propidium iodide staining by flow cytometry; format: functional; how it was run: as §3
[16] = test system: T47D; experiment: Induction of apoptosis in human T47D cells assessed as S phase DNA content at 5 nM after 24 hrs by using propidium iodide staining by flow cytometry; format: functional; how it was run: as §3
[17] = test system: T47D; experiment: Induction of apoptosis in human T47D cells assessed as G1 phase DNA content at 5 nM after 24 hrs by using propidium iodide staining by flow cytometry; format: functional; how it was run: as §3
[18] = test system: Brain; experiment: AUC (0 to infinity) in C57BL/6 mouse brain at 2.5 mg/kg, iv; format: ADME, organism-based; design: time infinity, dose 2.5 mg/kg, route intravenous; conditions: in vivo; how it was run: as §2
[19] = test system: Jurkat; experiment: Induction of apoptosis in human Jurkat cells assessed as sub-diploid DNA content at 10 nM after 18 hrs by flow cytometry; format: functional
[20] = test system: HCT-116; experiment: Growth inhibition of human HCT116 cells after 48 hrs by celltiter assay; format: functional; conditions: HCT-116, 48 h; how it was run: as §4
[21] = test system: T47D; experiment: Induction of apoptosis in human T47D cells assessed as G2/M DNA content at 5 nM after 24 hrs by using propidium iodide staining by flow cytometry; format: functional; how it was run: as §3
[22] = test system: MX1; experiment: Antitumor activity against human MX1 cells xenografted in Crl:Nu/Nu-nuBR mouse assessed as tumor growth inhibition at 10 mg/kg, iv administered once weekly for 3 weeks; format: functional, organism-based; design: dose 10 mg/kg
[23] = test system: T47D; experiment: Induction of apoptosis in human T47D cells assessed as subdiploid DNA content at 5 nM after 48 hrs by using propidium iodide staining by flow cytometry
[24] = Drug level in rhesus monkey cerebrospinal fluid; format: ADME, tissue-based, Macaca mulatta; conditions: in vivo

Structure (SMILES) | EC50 [1] [nM] | EC50 [2] [nM] | EC50 [3] [nM] | also measured
Cc1nc(N(C)c2ccc(F)cc2)c2ccccc2n1 | 630 | 420 | 390 | 
CCc1ccc(N(C)c2nc(C)nc3ccccc23)cc1 | 26 | 31 |  | 
COc1ccc(N(C)c2nc(CO)nc3ccccc23)cc1 | 4 | 2 | 2 | 
COc1ccc(N(C)c2nc(Cl)nc3ccccc23)cc1 | 2 | 2 | 2 | 
COc1ccc(N(C)c2nc(C)nc3ccccc23)c(F)c1 | 4 | 4 | 4 | 
Cc1nc(N(C)c2ccc([N+](=O)[O-])cc2)c2ccccc2n1 | 1300 | 740 | 620 | 
COc1ccc(S(=O)(=O)Nc2cccnc2Nc2ccc(O)cc2)cc1 [ABT-751] |  |  |  | Drug uptake [4]: 1.1%
Cc1nc(N(C)c2ccc(N=[N+]=[N-])cc2)c2ccccc2n1 | 12 | 11 | 11 | 
COc1ccc(N(C)c2nc(C)nc3ccccc23)cc1F | 2 | 2 | 2 | 
CNc1nc(N(C)c2ccc(OC)cc2)c2ccccc2n1 | 9 | 8 | 5 | 
Cc1nc(N(C)c2ccc(N(C)C)nc2)c2ccccc2n1 | 33 | 15 | 20 | 
COc1cnc(N(C)c2nc(C)nc3ccccc23)cn1 | 75 | 53 | 49 | Kp [5]: 1.9
Cc1nc(N(C)c2ccc(OC(F)F)cc2)c2ccccc2n1 | 11 | 9 |  | 
CCOc1ccc(N(C)c2nc(C)nc3ccccc23)cc1 | 4 | 4 | 4 | 
Cc1nc(N(C)c2ccc(N(C)C)cc2)c2ccccc2n1 | 19 | 16 |  | 
COc1ccc(N(C)c2nc(CF)nc3ccccc23)cc1 | 2 | 2 | 1 | 

Structure (SMILES) | EC50 [1] [nM] | EC50 [2] [nM] | EC50 [3] [nM] | also measured
COc1ccc(N(C)c2nc(C)nc3ccccc23)nc1 | 44 | 16 | 18 | 
CSc1ccc(N(C)c2nc(C)nc3ccccc23)cc1 | 3 | 3 |  | 
COc1ccc(N(C)c2nc(CCl)nc3ccccc23)cc1 | 48 | 48 |  | 
COc1ccc(N(C)c2nc(C)nc3ccccc23)cc1 [VERUBULIN] | 3 |  | 2 | Activity [6]: 16%; Activity [7]: 11%; Activity [8]: Active; Activity [9]: 34%; GI50 [10]: 6 nM; GI50 [11]: 3 nM; AUC [12]: 686 ng/mL; Activity [13]: 14%; Activity [14]: Active; Activity [15]: 15%; Activity [16]: 10%; Activity [17]: 15%; AUC [18]: 11459 ng/mL; Activity [19]: 68%; GI50 [20]: 6 nM; Activity [21]: 58%; Activity [22]: Active; Activity [23]: 34%; Kp [5]: 16
COc1ccc(N(C)c2nc(C)nc3ccccc23)cc1OC | 14 | 10 | 13 | 
COc1ccc(N(C)c2nc(CN(C)C)nc3ccccc23)cc1 | 2600 | 1800 | 2000 | 
COc1ccc(N(C)c2nc(C)nc3ccccc23)cn1 |  |  |  | Kp [5]: 5.8
COc1ccc(N(C)c2nc(N(C)C(C)=O)nc3ccccc23)cc1 | 9 | 9 | 10 | 
COc1ccc(N(C)c2nc(NN)nc3ccccc23)cc1 | 36 | 23 | 20 | 
COc1ccc(N(C)c2nc(N(C)C)nc3ccccc23)cc1 | 43 | 15 | 33 | Kp [5]: 4
Cc1nc(N(C)c2ccc(N)cc2)c2ccccc2n1 | 250 | 180 | 170 | Kp [5]: 0.9
COc1ccc(N(C)c2nc(NC/C=C(\C)CCC=C(C)C)nc3ccccc23)cc1 | 460 | 290 | 270 | 
CC(=O)Nc1ccc(N(C)c2nc(C)nc3ccccc23)cc1 | 83 | 59 | 66 | Kp [5]: 0.74
Cc1ccc(NC(=O)c2ccc(CN3CCN(C)CC3)cc2)cc1Nc1nccc(-c2cccnc2)n1 [IMATINIB] |  |  |  | Drug uptake [24]: 5%
Cc1nc(N(C)c2ccc(O)cc2)c2ccccc2n1 | 130 | 86 |  | 
